Assay results published in ChEMBL document CHEMBL4840315, “Δ9-cis-Tetrahydrocannabinol: Natural Occurrence, Chirality, and Pharmacology” (J Nat Prod, 2021).
Calls of active or inactive are those of the source.

What was measured:
[1] = target: T1, Fatty-acid amide hydrolase 1 (Homo sapiens, UniProt O00519); assay: Inhibition of FAAH (unknown origin) in human U-937 cells using [ethanolamine-1-3H]AEA as substrate preincubated for 30 mins followed by substrate addition measured after 15 mins by liquid scintillation spectroscopy; assay type: cell-based
T1 sequence (O00519 whole entry): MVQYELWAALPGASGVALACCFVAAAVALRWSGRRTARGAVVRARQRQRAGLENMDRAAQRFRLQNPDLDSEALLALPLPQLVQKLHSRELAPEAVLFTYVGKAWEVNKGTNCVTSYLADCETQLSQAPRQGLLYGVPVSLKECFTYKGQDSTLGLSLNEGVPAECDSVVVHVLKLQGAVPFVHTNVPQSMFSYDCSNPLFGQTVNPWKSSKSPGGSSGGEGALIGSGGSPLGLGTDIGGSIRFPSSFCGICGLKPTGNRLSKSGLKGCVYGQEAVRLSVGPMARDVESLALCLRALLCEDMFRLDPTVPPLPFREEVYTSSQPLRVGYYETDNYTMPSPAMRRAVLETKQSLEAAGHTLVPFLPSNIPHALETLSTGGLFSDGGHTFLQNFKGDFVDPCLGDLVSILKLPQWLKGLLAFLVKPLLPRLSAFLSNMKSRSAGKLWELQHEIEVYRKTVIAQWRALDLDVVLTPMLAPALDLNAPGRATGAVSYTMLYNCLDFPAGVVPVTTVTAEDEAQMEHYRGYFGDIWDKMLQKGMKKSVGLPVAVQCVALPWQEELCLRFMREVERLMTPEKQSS
Method in brief: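 U937 cell homogenate (100 μg) in 10 mM Tris-HCl, 1 mM EDTA, 0.1% fatty-acid-free BSA, pH 8. Compound preincubated 30 min at 37 °C, then 100 nM AEA with 1 nM [ethanolamine-1-3H]AEA tracer added for 15 min at 37 °C. Stopped with cold CHCl3/MeOH (1:1); tritium counted in aqueous phase.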

[2] = target: T2, Monoglyceride lipase (Homo sapiens, UniProt Q99685); assay: Inhibition of MAGL (unknown origin) in human U-937 cells using [ethanolamine-1-3H]AEA as substrate preincubated for 30 mins followed by substrate addition measured after 15 mins by liquid scintillation spectroscopy; assay type: cell-based
T2 sequence (Q99685 whole entry): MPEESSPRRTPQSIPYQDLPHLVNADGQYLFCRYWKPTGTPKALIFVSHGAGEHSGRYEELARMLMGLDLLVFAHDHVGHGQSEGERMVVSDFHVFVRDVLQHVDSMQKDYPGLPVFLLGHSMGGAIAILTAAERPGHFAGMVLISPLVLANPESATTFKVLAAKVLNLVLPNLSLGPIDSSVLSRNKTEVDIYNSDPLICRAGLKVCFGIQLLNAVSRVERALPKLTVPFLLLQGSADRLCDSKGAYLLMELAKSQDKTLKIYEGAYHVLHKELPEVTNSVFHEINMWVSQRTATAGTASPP

[3] = target: T3, Monoacylglycerol lipase ABHD6 (Homo sapiens, UniProt Q9BV23); assay: Inhibition of human ABHD6 transfected in HEK293 cells using 2-OG as substrate preincubated for 30 mins followed by substrate addition measured after 5 mins by liquid scintillation spectroscopy; assay type: cell-based
T3 sequence (Q9BV23 whole entry): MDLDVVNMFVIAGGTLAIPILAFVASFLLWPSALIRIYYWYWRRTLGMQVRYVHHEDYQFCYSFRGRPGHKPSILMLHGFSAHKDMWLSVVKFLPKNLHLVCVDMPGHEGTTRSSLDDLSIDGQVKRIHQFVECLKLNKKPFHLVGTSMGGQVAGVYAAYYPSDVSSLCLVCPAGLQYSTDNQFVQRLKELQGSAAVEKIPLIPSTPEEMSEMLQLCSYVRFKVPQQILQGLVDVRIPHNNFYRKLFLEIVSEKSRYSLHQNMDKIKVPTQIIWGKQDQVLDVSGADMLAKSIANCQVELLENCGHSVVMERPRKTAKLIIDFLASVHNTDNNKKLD
Method in brief: (§1)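 Homogenate (40 μg) of HEK-293 cells stably expressing hABHD6 or hABHD12, in […], 0.1% BSA, pH 7.6. Compound preincubated 30 min at 37 °C, then 10 μM 2-OG for 5 min at 37 °C. Tritium counted in aqueous phase; non-transfected HEK293 hydrolysis subtracted. Positive controls: WWL70 10 μM (ABHD6), THL 20 μM (ABHD12). At least two experiments in triplicate, mean ± SD.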

[4] = target: T4, Lysophosphatidylserine lipase ABHD12 (Homo sapiens, UniProt Q8N2K0); assay: Inhibition of human ABHD12 transfected in HEK293 cells using 2-OG as substrate preincubated for 30 mins followed by substrate addition measured after 5 mins by liquid scintillation spectroscopy; assay type: cell-based; method in brief: as §1
T4 sequence (Q8N2K0 whole entry): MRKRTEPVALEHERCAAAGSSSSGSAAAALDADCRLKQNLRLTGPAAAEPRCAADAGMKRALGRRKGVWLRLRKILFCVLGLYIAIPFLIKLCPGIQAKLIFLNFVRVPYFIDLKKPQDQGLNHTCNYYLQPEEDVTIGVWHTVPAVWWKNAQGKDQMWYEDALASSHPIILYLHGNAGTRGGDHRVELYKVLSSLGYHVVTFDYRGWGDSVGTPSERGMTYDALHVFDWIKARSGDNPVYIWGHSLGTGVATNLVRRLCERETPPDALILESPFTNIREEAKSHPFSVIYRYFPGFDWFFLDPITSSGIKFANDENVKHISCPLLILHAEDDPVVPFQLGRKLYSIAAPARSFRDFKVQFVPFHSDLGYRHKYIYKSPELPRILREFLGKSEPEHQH

[5] = system: Mus musculus; assay: In vivo agonist activity at CB1R in BALB/c mouse assessed as induction of hypothermia at 50 mg/kg, ip measured after 1 hr by rectal measurement method; assay type: functional, organism-based
Method in brief: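 Male BALB/c mice (8–10 weeks) given compound in pure DMSO intraperitoneally, 5–8 mice per group. Rectal temperature taken by thermocouple probe before dosing and 1 h after. Change is expressed as basal minus post-injection temperature. Groups compared with vehicle by Kruskal–Wallis then Mann–Whitney.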

[6] = system: Mus musculus; assay: In vivo agonist activity at CB1R in BALB/c mouse assessed as catalepsy like behaviour at 50 mg/kg, ip measured after 1 hr by bar test; assay type: functional, organism-based
Method in brief: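 Male BALB/c mice (8–10 weeks) given compound in pure DMSO intraperitoneally, 5–8 mice per group. Bar test at 1 h: forelimbs placed on a 4 cm high bar. End-point is both front limbs removed or held over 120 s. Three trials per mouse. Groups compared with vehicle by Kruskal–Wallis then Mann–Whitney.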

[7] = system: Mus musculus; assay: In vivo agonist activity at CB1R in BALB/c mouse assessed as induction of hypolocomotion at 50 mg/kg, ip measured after 1 hr by rotarod test; assay type: functional, organism-based
Method in brief: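 Male BALB/c mice (8–10 weeks) given compound in pure DMSO intraperitoneally, 5–8 mice per group. Rotarod at 6 rpm, 1 h post-dose. Read-out is latency to fall, cutoff 120 s, over three trials. Groups compared with vehicle by Kruskal–Wallis then Mann–Whitney.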

[8] = system: Mus musculus; assay: In vivo agonist activity at CB1R in BALB/c mouse assessed as induction of analgesia at 50 mg/kg, ip measured after 1 hr by hot plate test; assay type: functional, organism-based
Method in brief: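 Male BALB/c mice (8–10 weeks) given compound in pure DMSO intraperitoneally, 5–8 mice per group. Hot plate at 54–56 °C inside a Plexiglas cylinder, 1 h post-dose. Read-out is latency to first nociceptive response (paw lick or foot shake). Groups compared with vehicle by Kruskal–Wallis then Mann–Whitney.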

SMILES	IC50 [1]	IC50 [2]	IC50 [3]	IC50 [4]	Activity [5]	Activity [6]	Activity [7]	Activity [8]
CCCCCc1cc(O)c2c(c1)OC(C)(C)[C@H]1CCC(C)=C[C@@H]21	36.3 µM	> 100 µM	39.8 µM	14.1 µM	Active	Active	Active	Active
CCCCCc1cc(O)c2c(c1)OC(C)(C)[C@@H]1CCC(C)=C[C@@H]21 [DRONABINOL]	43.6 µM	> 100 µM	48.2 µM	11.6 µM	Active	Active	Active	Active
CCCCCc1cc(O)c2c(c1)OC(C)(C)[C@@H]1CCC(C)=C[C@H]21	> 80 µM	> 100 µM	35.1 µM	28.8 µM				
